In the library only some 2.2% were active in any assay of this set; here they are far more common.
NadD inh: blocks S. aureus nicotinate mononucleotide adenylyltransferase; purified NadD enzyme, colorimetric absorbance read-out; inhibition, % at 20 µM; hit rate 0.78% among 360,000; AID 602399; in the data active = inhibition above about 26%
ARFGAP1 inh: inhibits rat ARF GTPase activating protein 1; hit rate 0.26% among 360,000; Q62848; inhibition, % at 16.5 µM; AID 651572; Arfgap1-stimulated ARF1 GTP hydrolysis, GDP FP detection;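 active = inhibition above a per-plate limit, mean inhibition of low control wells plus 3 SD, cut at about 25% in these data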
Target sequence (Q62848 1-136 limits assumed): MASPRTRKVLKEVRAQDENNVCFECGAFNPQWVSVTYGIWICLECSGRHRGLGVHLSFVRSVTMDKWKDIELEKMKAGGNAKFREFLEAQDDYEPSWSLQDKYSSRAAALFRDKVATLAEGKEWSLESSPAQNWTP
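Material: rat Arfgap1 catalytic domain, aa 1-136; also added: human ARF1(Δ1-17)-GTP substrate; compound dosing: one concentration, 16.5 µM, DMSO 1.26%; incubation: GTP hydrolysis reaction 2 h at 25 °C; measured by: Tracer-displacement fluorescence polarization with EDTA stop, 620/688 nm; evaluation: % inhibition from polarization; repeats: one replicate per compound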
rCAG RNA binder: r(CAG) repeat RNA binding; hit rate 1.3% among 370,000; TO-PRO-1 dye displacement fluorescence; inhibition, % at 3 µM; AID 651821;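 active = inhibition above the plate cutoff, the mean of all test compounds on that plate plus 3 SD, cut at about 35% in these data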;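 also: higher means more dye released from RNA so lower well fluorescence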
ASAP1 inh: blocks human ASAP1-stimulated Arf1 GTP hydrolysis | GDP FP detection | hit rate 0.19% among 360,000 | Q9ULH1 | inhibition, % at 16.5 µM; in the data active = inhibition above about 25%
ARFGAP1 confirm: confirmation of rat ARFGAP1 inhibitors; shares compounds with ARFGAP1 inh; ARFGAP1-stimulated ARF1 GTP hydrolysis, GDP tracer FP; inhibition, % at 16.5 µM; hit rate 30% among 890; AID 651608;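 active = average inhibition over triplicates above the hit cutoff set in the earlier primary screen, cut at about 25% in these data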
Target sequence (Q62848 whole entry, looked up): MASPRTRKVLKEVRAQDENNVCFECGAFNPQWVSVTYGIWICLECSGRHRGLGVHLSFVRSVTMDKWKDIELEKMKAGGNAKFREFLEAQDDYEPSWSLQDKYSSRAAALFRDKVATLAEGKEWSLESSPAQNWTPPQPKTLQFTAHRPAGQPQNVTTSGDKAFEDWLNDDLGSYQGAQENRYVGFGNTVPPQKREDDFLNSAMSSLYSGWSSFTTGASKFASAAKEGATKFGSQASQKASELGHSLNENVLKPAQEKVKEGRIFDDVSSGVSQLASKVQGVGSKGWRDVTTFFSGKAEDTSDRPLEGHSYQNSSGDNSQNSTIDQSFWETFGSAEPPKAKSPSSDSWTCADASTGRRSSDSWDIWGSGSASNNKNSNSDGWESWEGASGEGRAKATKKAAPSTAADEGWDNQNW
Of the large screens only hits and unclear results are named; the others gave an inactive call (follow-up assays come after a bar, where shown).

COc1c(/C=N/Nc2ccc([N+](=O)[O-])cc2[N+](=O)[O-])c(C)nn1-c1ccccc1	none
c1ccc(CCn2cnc3ccccc32)cc1	ARFGAP1 inh 26 | ARFGAP1 confirm inactive
Cc1nc2ccc(NC(=O)C3CCN(S(=O)(=O)c4cccs4)CC3)cc2s1	ARFGAP1 inh 25.0 | ARFGAP1 confirm inactive
CC(C)(C)S(=O)N1Cc2cc(C(=O)NCCCN3CCOCC3)nc(-c3cccc(-c4cc5ccccc5o4)c3)c2[C@@H]1CCO (stereo partly drawn)	none
O=C(Nc1ccccc1N1CCCC1)c1ccc(Cl)cc1Cl	ARFGAP1 inh 30 | ARFGAP1 confirm inactive
COc1ccc(C(C)(C)C)cc1NC(=O)CCCN1C(=O)NC(C)(C)C1=O	none
C[C@H](O)[C@@H]1C(=O)N2CCc3c([nH]c4c(-c5ccccc5)cccc34)[C@@H]2C[C@@H]1N(C)C(=O)c1ccco1	none (no result: NadD inh)
COc1ccc(OC)c(-c2nnc3n2N=C(c2ccc(OC)c(OC4CCOC4)c2)CS3)c1 (stereo not drawn)	ARFGAP1 inh 26 | ARFGAP1 confirm inactive
CCCCNC(=O)COC(=O)c1c2c(nc3ccccc13)/C(=C/c1cccs1)CC2	none
COc1ccc(CNS(=O)(=O)CCNCc2ccccc2OC)cc1	ARFGAP1 inh 52.2 | ARFGAP1 confirm inactive
Cc1ccc(NC(=O)c2cccc(S(=O)(=O)NCc3ccccc3)c2)nc1	ARFGAP1 inh 35 | ARFGAP1 confirm inactive
COc1ccc(/C(C)=N/NC(=O)c2sccc2-n2cccc2)cc1	ARFGAP1 inh 29 | ARFGAP1 confirm inactive
O=C(Nc1ccccc1N1CCCCC1)c1ccc(-c2ccc(Cl)cc2)o1	ARFGAP1 inh 27 | ARFGAP1 confirm inactive
O=c1c2ccccc2nc(/C=C/c2ccccc2)n1CCc1ccccc1	ARFGAP1 inh 52 | ARFGAP1 confirm inactive
COc1ccc(-c2c(-c3ccc(OCC(=O)NN)cc3O)n[nH]c2C(F)(F)F)cc1	ARFGAP1 inh 32 | ARFGAP1 confirm inactive
O=C1c2ccccc2C(Nc2ccc3c(c2)OCCO3)N1c1ccc(Cl)cn1 (stereo not drawn)	ARFGAP1 inh 25 | ARFGAP1 confirm inactive
Nc1[nH]c(C(=O)c2ccccc2)c(-c2ccccc2C(F)(F)F)c1C(=O)NCCc1c[nH]c2ccccc12	ARFGAP1 inh 24.6 | ARFGAP1 confirm inactive
O=C(Nc1ccc2nsnc2c1)N1CCCCCC1	none
CCOc1ccc(CCN2C(=O)C(=O)N([C@@H](Cc3ccccc3)CN3CCC[C@H]3CN3C(=O)C(=O)NC[C@@H]3Cc3ccc(O)cc3)C[C@@H]2Cc2ccc(O)cc2)cc1	none
O=C1NC(=O)/C(=C\c2ccc(OCc3cccc([N+](=O)[O-])c3)cc2)N1	ARFGAP1 inh 49 | ARFGAP1 confirm 86
COc1cc2c3nnc(-c4ccc(F)cc4)c-3cn(Cc3cccc(F)c3)c2cc1OC	none (no result: ARFGAP1 inh, rCAG RNA binder, ASAP1 inh)
CC(C)(C)n1nc(C2CC2)c(Br)c1NC(=O)c1ccc(Cl)cc1	none (no result: NadD inh)
CN1C(=O)c2ccc(NC(=O)c3c(C(=O)O)cccc3[N+](=O)[O-])cc2C1=O	ARFGAP1 inh 26 | ARFGAP1 confirm inactive
C[C@H](CO)N1C[C@H](C)[C@H](CN(C)C(=O)Nc2cccc(F)c2)Oc2cc(C#CC3(O)CCCC3)ccc2S1(=O)=O	ARFGAP1 inh 29 | ARFGAP1 confirm inactive
CCCCC(=O)Nc1ccc(C(=O)NCC2COc3ccccc3O2)cc1 (stereo not drawn)	none (no result: NadD inh, ARFGAP1 inh, ASAP1 inh)
CC[C@H](C)[C@H]1CNC(=O)C(=O)N1CC1CCN(CC(C)C)CC1	none (no result: NadD inh)
Cc1ccc(C)c(NC(=O)Cn2nnc(-c3ccncc3)n2)c1	none (no result: NadD inh, ARFGAP1 inh, ASAP1 inh)
O=c1cc(-c2ccccc2)oc2cc(OCc3ccccc3)cc(O)c12	none
CC1C(=O)N2CCCc3cc(NC(=O)C(=O)NCc4cccnc4)cc1c32 (stereo not drawn)	ARFGAP1 inh 26.9 | ARFGAP1 confirm inactive
Cc1ccc(C)c(Oc2cc(NC(=O)CCCn3nc(C)c([N+](=O)[O-])c3C)cc([N+](=O)[O-])c2)c1	ARFGAP1 inh 26 | ARFGAP1 confirm inactive
O=C(CN1C(=O)S/C(=C/c2cccs2)C1=O)N1CCCC1	none
CC(C)C[C@H]1CN([C@@H](Cc2ccc(O)cc2)CN2CCC[C@H]2CN2C(=O)C(=O)NC[C@@H]2Cc2ccccc2)C(=O)C(=O)N1CC1CCCCC1	none
CC(C)c1c(C#N)c(N)nc(SCC(=O)c2cc3ccccc3oc2=O)c1C#N	none
NS(=O)(=O)c1ccc(CCNC(=O)CSc2nc3c(sc(=S)n3-c3ccccc3)c(=O)[nH]2)cc1	none
NS(=O)(=O)c1ccc(CNC(=S)NC2CCCC2)cc1	ARFGAP1 inh 29 | ARFGAP1 confirm inactive
CC(C)N(Cc1nc(-c2ccc(Cl)cc2)no1)Cc1nccn1C	ARFGAP1 inh 25 | ARFGAP1 confirm inactive
Cc1[nH]c2c(C)cccc2c1CCNC(=O)c1ccc2c(c1[N+](=O)[O-])C(=O)c1ccccc1C2=O	NadD inh 35.3, ARFGAP1 inh 25.6 | ARFGAP1 confirm inactive
O=C(N/N=C/c1c[nH]c2ccccc12)c1[nH]c2ccc(Br)cc2c1-c1ccccc1	ARFGAP1 inh 30 | ARFGAP1 confirm inactive
c1ccc(COc2ncnc3c2ncn3CCCNC2CCN(Cc3ccccc3)CC2)cc1	none
COc1cc(C(O)c2nc(-c3cc4ccccc4o3)cs2)ccc1F (stereo not drawn)	ARFGAP1 inh 28 | ARFGAP1 confirm inactive
COc1ccc(CNC(=O)CSc2nnc(C(F)(F)F)n2C)cc1	ARFGAP1 inh 29 | ARFGAP1 confirm inactive
Cc1noc(C)c1C(C)C1=CCCCC1 (stereo not drawn)	none (no result: NadD inh, ARFGAP1 inh, ASAP1 inh)
CCC/C=C/c1ccc(CN2C(C(C)C)C(=O)N(Cc3cn(CCC4OCCO4)nn3)CCS2(=O)=O)cc1 (stereo not drawn)	none
CC1(C)CC(NC(=O)c2ccc3c(c2)OCO3)CC(C)(C)N1	ARFGAP1 inh 26 | ARFGAP1 confirm inactive
CC(=O)c1cccc(NC(=O)Nc2ccccc2)c1	none
Cc1cc(S(=O)(=O)Nc2cccnc2)c(C)s1	ARFGAP1 inh 25 | ARFGAP1 confirm inactive
CCC(C)[C@H](NC(=O)[C@H](Cc1ccccc1)NC(=O)OC(C)(C)C)C(=O)NCc1ccccc1Br (stereo partly drawn)	none (no result: NadD inh, ARFGAP1 inh, ASAP1 inh)
COc1ccc(NC(=O)C(=O)NCCC2CCCCN2S(=O)(=O)c2ccc(F)cc2)cc1 (stereo not drawn)	ARFGAP1 inh 28 | ARFGAP1 confirm inactive
CC(O)C1CCC2C3CC[C@H]4CC(O)CCC4(C)C3CC3(OCCO3)C12C (stereo partly drawn)	none
CC(C)(C)OC(=O)N1CCC[C@@H]1C(=O)NCc1ccccc1Cl	none
O=C(NCCC1CCCCN1S(=O)(=O)c1ccccc1)C(=O)Nc1ccc(F)cc1 (stereo not drawn)	none
CCC1CCC2(CC1)NC(=O)N(CC(=O)Nc1cccc(S(=O)(=O)N(C)c3ccccc3)c1)C2=O (stereo not drawn)	ARFGAP1 inh 41.1 | ARFGAP1 confirm inactive
NCCNC(=O)Cn1c(=O)c2c3c(sc2n(Cc2ccccc2)c1=O)CCCC3	none
CS(=O)(=O)Nc1cccc(C2=NN(S(=O)(=O)c3ccccc3)C(c3ccco3)C2)c1 (stereo not drawn)	ARFGAP1 inh 31.9 | ARFGAP1 confirm inactive
COc1ccc(-n2c(=O)c3c4c(sc3n3cnnc23)CC(C)CC4)cc1 (stereo not drawn)	ARFGAP1 inh 27 | ARFGAP1 confirm 62
CCCCN1C(=O)C(CC(=O)NC(c2ccccc2)c2ccccc2)CC(C(=O)N(C(C)C)C(C)C)=C1C (stereo not drawn)	none

High-throughput results from PubChem.
